Activity calls are given as the source filed them.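 The calls were made as follows: active = inhibition above 25%, the campaign hit cutoff; inactive = the rest.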
Target: Nuclear receptor subfamily 5 group A member 2 (Homo sapiens) (UniProt O00482)
Assay: LRH-1 reporter luminescence decrease – cell-based, 3X%INH, LRH-1 inverse agonist project (AID 485348)
Settings: HEK293T LRH-1 Cyp19-luciferase reporter, 20 h, at 5 µM, active compounds read high
Method in brief: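 Assay system: HEK293T with full-length LRH-1 plus Cyp19 luciferase reporter. Times: 24 h bulk transfection, 4 h post-plating rest, 20 h compound exposure. Signal: luminescence. Control set: DMSO vehicle-treated wells as reference.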

Chain of Nuclear receptor subfamily 5 group A member 2 (Homo sapiens) (O00482 whole entry, looked up): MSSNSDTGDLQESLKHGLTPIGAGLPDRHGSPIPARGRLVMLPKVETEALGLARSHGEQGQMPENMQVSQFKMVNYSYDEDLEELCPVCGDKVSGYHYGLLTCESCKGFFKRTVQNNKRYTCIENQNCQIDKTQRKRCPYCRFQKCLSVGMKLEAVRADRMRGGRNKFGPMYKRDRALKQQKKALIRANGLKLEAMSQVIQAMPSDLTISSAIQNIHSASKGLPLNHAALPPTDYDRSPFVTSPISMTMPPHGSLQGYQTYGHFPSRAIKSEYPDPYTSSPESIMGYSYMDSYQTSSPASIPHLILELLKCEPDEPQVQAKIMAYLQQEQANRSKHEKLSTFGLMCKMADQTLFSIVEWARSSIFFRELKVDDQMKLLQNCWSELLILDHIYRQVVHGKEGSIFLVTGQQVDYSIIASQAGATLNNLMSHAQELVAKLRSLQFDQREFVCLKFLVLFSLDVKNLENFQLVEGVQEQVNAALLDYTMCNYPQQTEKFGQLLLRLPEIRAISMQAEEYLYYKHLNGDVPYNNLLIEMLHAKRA

| SMILES | inhibition |
| --- | --- |
| Cc1ccc(Cl)cc1N1CCN(c2cc(=O)n(C3CCCCC3)c(=O)[nH]2)CC1 | 16.3% (inactive) |
| CCN1CCN(c2cc(=O)n(C3CCCCC3)c(=O)[nH]2)CC1 | 5.3% (inactive) |
| O=c1cc(N2CCN(c3ncccc3Cl)CC2)[nH]c(=O)n1C1CCCCC1 | 17.7% (inactive) |
| O=c1cc(N2CCN(c3nc(-c4ccccc4)ns3)CC2)[nH]c(=O)n1C1CCCCC1 | 42% |
| O=c1cc(N2CCN(c3ccccn3)CC2)[nH]c(=O)n1C1CCCCC1 | 36% |
| COC(=O)C1CCN(c2cc(=O)n(C3CCCCC3)c(=O)[nH]2)CC1 | 18% (inactive) |
| O=c1cc(N2CCN(Cc3ccc(Cl)cc3)CC2)[nH]c(=O)n1C1CCCCC1 | 30.3% |
| O=c1cc(N2CCc3ccccc32)[nH]c(=O)n1C1CCCCC1 | 14.3% (inactive) |
| O=c1cc(N2CCN(c3cccc(Cl)c3Cl)CC2)[nH]c(=O)n1C1CCCCC1 | 42% |
| O=c1cc(N2CCCC2)[nH]c(=O)n1C1CCCCC1 | 8.7% (inactive) |
| O=c1cc(N2CCN(c3cc(Cl)cc(Cl)c3)CC2)[nH]c(=O)n1C1CCCCC1 | 20% (inactive) |
| O=c1cc(N2CCOCC2)[nH]c(=O)n1C1CCCCC1 | 5.3% (inactive) |
| O=c1cc(N2CCN(CCN3CCOCC3)CC2)[nH]c(=O)n1C1CCCCC1 | 13.3% (inactive) |
| O=C(c1ccccc1)N1CCN(c2cc(=O)n(C3CCCCC3)c(=O)[nH]2)CC1 | 0.3% (inactive) |
| Cc1cc(C)cc(N2CCN(c3cc(=O)n(C4CCCCC4)c(=O)[nH]3)CC2)c1 | 38.3% |
| O=c1cc(N2CCN(c3ccnc4cc(Cl)ccc34)CC2)[nH]c(=O)n1C1CCCCC1 | 34.7% |

| SMILES | inhibition |
| --- | --- |
| O=c1cc(N2CCC(Cc3ccccc3)CC2)[nH]c(=O)n1C1CCCCC1 | 2.3% (inactive) |
| O=c1cc(N2CCN(c3ccc(F)cc3F)CC2)[nH]c(=O)n1C1CCCCC1 | 3.3% (inactive) |
| O=c1cc(N2CCN(c3nccc4occc34)CC2)[nH]c(=O)n1C1CCCCC1 | 2.7% (inactive) |
| C=CCN1CCN(c2cc(=O)n(C3CCCCC3)c(=O)[nH]2)CC1 | -30% (inactive) |
| O=C(c1ccco1)N1CCN(c2cc(=O)n(C3CCCCC3)c(=O)[nH]2)CC1 | 11% (inactive) |
| CC1CCN(c2cc(=O)n(C3CCCCC3)c(=O)[nH]2)CC1 | 10% (inactive) |
| O=c1cc(N2CCN(C3CCCCC3)CC2)[nH]c(=O)n1C1CCCCC1 | 35.3% |
| O=c1cc(N2CCN(c3cccc(Cl)n3)CC2)[nH]c(=O)n1C1CCCCC1 | 45% |
| O=c1cc(N2CCN(c3ncccc3C(F)(F)F)CC2)[nH]c(=O)n1C1CCCCC1 | 11.3% (inactive) |
| Cc1ccc(C)n1CCN1CCN(c2cc(=O)n(C3CCCCC3)c(=O)[nH]2)CC1 | 32.3% |
| O=c1cc(N2CCCCC2)[nH]c(=O)n1C1CCCCC1 | 20.3% (inactive) |
| COc1ccc(N2CCN(c3cc(=O)n(C4CCCCC4)c(=O)[nH]3)CC2)cc1 | 1.7% (inactive) |
| O=c1cc(N2CCN(c3ccc(F)cc3)CC2)[nH]c(=O)n1C1CCCCC1 | 1.3% (inactive) |
| O=c1cc(N2CCN(Cc3ccc4c(c3)OCO4)CC2)[nH]c(=O)n1C1CCCCC1 | 16.7% (inactive) |
| CCOC(=O)N1CCN(c2cc(=O)n(C3CCCCC3)c(=O)[nH]2)CC1 | 16% (inactive) |
| CCn1c(=O)cc(N2CCN(C(=O)c3ccco3)CC2)[nH]c1=O | 3.3% (inactive) |

More lines, now with the values ahead:

| inhibition | SMILES |
| --- | --- |
| 20.3% (inactive) | O=c1cc(N2CCN(c3cc(C(F)(F)F)ccn3)CC2)[nH]c(=O)n1C1CCCCC1 |
| 0% (inactive) | O=c1cc(N2CCN(c3ccc(C(F)(F)F)cc3)CC2)[nH]c(=O)n1C1CCCCC1 |
| 17% (inactive) | O=c1cc(N2CCN(c3cccc(Br)c3)CC2)[nH]c(=O)n1C1CCCCC1 |
| 39.3% | CCn1c(=O)cc(N2CCN(c3cccc(C(F)(F)F)c3)CC2)[nH]c1=O |
| 22.7% (inactive) | O=c1cc(N2CCN(c3ccccc3)CC2)[nH]c(=O)n1Cc1ccc(F)cc1 |
| 17.7% (inactive) | O=c1cc(N2CCN(c3cccc(C(F)(F)F)c3)CC2)[nH]c(=O)n1-c1ccccc1 |
| 3.3% (inactive) | O=c1cc(N2CCN(c3cccc(C(F)(F)F)n3)CC2)[nH]c(=O)n1C1CCCCC1 |
| 0% (inactive) | O=c1cc(N2CCN(c3cccc(Cl)c3)CC2)[nH]c(=O)[nH]1 |
| 45.7% | O=c1cc(N2CCN(c3cccc(C(F)(F)F)c3)CC2)[nH]c(=O)n1C1CCCCC1 |
| 3.7% (inactive) | CCn1c(=O)cc(N2CCN(c3ccccc3)CC2)[nH]c1=O |
| 45% | CCn1c(=O)cc(N2CCN(c3cccc(Cl)c3)CC2)[nH]c1=O |
| 2% (inactive) | N#CCn1c(N2CCN(c3cccc(C(F)(F)F)c3)CC2)cc(=O)n(C2CCCCC2)c1=O |
| 36.7% | C=CCn1c(=O)cc(N2CCN(c3cccc(C(F)(F)F)c3)CC2)[nH]c1=O |
| 40.7% | Cn1c(=O)cc(N2CCN(c3cccc(Cl)c3)CC2)[nH]c1=O |
| 4% (inactive) | O=c1cc(N2CCN(C(c3ccccc3)c3ccccc3)CC2)[nH]c(=O)n1C1CCCCC1 |
| 52.3% | O=c1cc(N2CCN(c3cccc(Cl)c3)CC2)[nH]c(=O)n1C1CCCCC1 |
| 2.3% (inactive) | CCn1c(=O)cc(N2CCN(c3ccc(F)cc3)CC2)[nH]c1=O |
| 16% (inactive) | O=c1cc(N2CCN(c3ccccc3C(F)(F)F)CC2)[nH]c(=O)n1C1CCCCC1 |
| 29.7% | C=CCn1c(N2CCN(c3cccc(C(F)(F)F)c3)CC2)cc(=O)n(C2CCCCC2)c1=O |
| 33.3% | CC(C)Cn1c(=O)cc(N2CCN(c3cccc(C(F)(F)F)c3)CC2)[nH]c1=O |
| 36.7% | O=c1cc(N2CCN(c3cccc(F)c3)CC2)[nH]c(=O)n1C1CCCCC1 |
| 21.3% (inactive) | O=c1cc(N2CCN(c3cccc(C(F)(F)F)c3)CC2)n(Cc2ccccc2)c(=O)n1C1CCCCC1 |
| 16% (inactive) | O=c1cc(N2CCN(c3ccccc3Cl)CC2)[nH]c(=O)n1C1CCCCC1 |
| 3% (inactive) | O=c1cc(N2CCN(c3cccc(C(F)(F)F)c3)CC2)[nH]c(=O)n1Cc1ccccc1 |
| 14% (inactive) | Cn1c(=O)cc(N2CCN(c3ccc(F)cc3)CC2)[nH]c1=O |
| 5.7% (inactive) | CC1CCN(c2cc(=O)n(Cc3ccc(F)cc3)c(=O)[nH]2)CC1 |
| 9.7% (inactive) | CCn1c(=O)cc(N2CCN(Cc3ccccc3)CC2)[nH]c1=O |
| 32% | O=c1cc(N2CCN(c3ccccc3)CC2)[nH]c(=O)n1C1CCCCC1 |
